An excerpt weighted towards active compounds, which were near 4.6% of everything screened.
TAAR1 antagonist – human TAAR1 antagonism; inhibition, % at 3 µM; CHO RD-HGA16 TAAR1, Fluo-8 calcium fluorescence, antagonist; Q96RJ0; actives 1.5% (n = 360,000);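 active = inhibition above a per-plate cutoff, the mean inhibition of test compounds on that plate plus 3 SD, cut at about 49% in these data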
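Test system: RD-HGA16 CHO cells with stable hTAAR1 and Gα16 / Probe or stimulus: EC80 β-phenethylamine stimulus / Times: seeding 17-24 h prior, 75-min 37 °C, 30-min RT dye loading / Detection: Fluo-8 calcium-sensitive fluorescence / Read-out basis: % inhibition scaled between DMSO and EC80 PEA controls / Repeats: singlicate, one well per test compound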
GPR7 antag – antagonists of human GPR7 (neuropeptides B/W receptor 1) | P48145 | GPR7-expressing cells, fluorescence antagonist assay | inhibition, % at 4.4 µM | actives 1.1% (n = 290,000); in the data active = inhibition above about 16%, passing the limit was not always enough;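 also: cells stimulated with the agonist NPW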
Target sequence (P48145 whole entry, looked up): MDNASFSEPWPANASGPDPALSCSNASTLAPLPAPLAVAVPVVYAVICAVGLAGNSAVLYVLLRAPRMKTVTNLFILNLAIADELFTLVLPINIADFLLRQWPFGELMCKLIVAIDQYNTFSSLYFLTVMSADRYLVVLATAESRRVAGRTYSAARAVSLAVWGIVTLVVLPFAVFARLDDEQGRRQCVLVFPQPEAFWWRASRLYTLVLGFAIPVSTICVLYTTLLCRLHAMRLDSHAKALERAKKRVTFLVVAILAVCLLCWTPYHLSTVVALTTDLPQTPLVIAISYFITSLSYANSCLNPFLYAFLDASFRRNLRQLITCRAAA
OX1R antag-1 – blocks the human orexin 1 receptor. AID 434989. actives 0.43% (n = 330,000). inhibition, % at 5 µM. CHO/OX1R cells, Fluo-8 calcium fluorescence, orexin A;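 active = inhibition above its plate's threshold, mean inhibition of all tested compounds on the plate plus 3 SD, cut at about 37% in these data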
Target sequence (O43613 whole entry, looked up): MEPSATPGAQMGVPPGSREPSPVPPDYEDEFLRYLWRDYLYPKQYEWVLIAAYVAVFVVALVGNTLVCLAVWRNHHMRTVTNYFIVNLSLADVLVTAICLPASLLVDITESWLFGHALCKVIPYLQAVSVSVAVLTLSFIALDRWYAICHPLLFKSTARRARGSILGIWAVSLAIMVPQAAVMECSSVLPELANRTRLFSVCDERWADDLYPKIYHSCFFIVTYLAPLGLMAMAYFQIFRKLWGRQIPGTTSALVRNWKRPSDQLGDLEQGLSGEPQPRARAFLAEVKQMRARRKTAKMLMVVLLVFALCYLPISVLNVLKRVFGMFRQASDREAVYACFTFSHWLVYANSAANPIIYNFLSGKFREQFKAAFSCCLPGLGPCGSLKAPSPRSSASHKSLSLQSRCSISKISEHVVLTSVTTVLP
CHO parental Ca – counter-screen: ATP calcium response change in parental CHO cells | parental CHO-K1, ATP-induced calcium, Fluo-8 fluorescence | inhibition, % at 5.6 µM | actives 0.63% (n = 330,000);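 active = inhibition above that plate's mean sample inhibition plus 3 SD, cut at about 26% in these data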
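Test system: untransfected parental CHO cell line. Compound: one dose, 5.6 µM nominal. Detection: intracellular calcium via Fluo-8 no-wash fluorescent dye. Measure: % inhibition. Benchmarks: ATP-challenged DMSO wells low, unchallenged DMSO wells high.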
OX1R antag-2 – blocks the human orexin 1 receptor. inhibition, % at 6.6 µM. OX1R-expressing cells, FRET antagonist read-out. actives 1.8% (n = 330,000); in the data active = inhibition mostly above about 38%, no sharp cut-off; inactive = mostly below about 40%
TAAR1 agonist – agonists of human TAAR1 | actives 0.99% (n = 360,000) | activation, % at 3 µM | CHO RD-HGA16 TAAR1, Fluo-8 calcium fluorescence; vehicle wells 0%, saturating PEA agonist 100% | Q96RJ0;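 active = activation above the mean activation of all test compounds in the run plus 3 SD, cut at about 38% in these data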
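Test system: RD-HGA16 (CHO) cells co-expressing Gα16 and hTAAR1 / Benchmarks: DMSO vehicle as 0%, PEA at EC100 as 100% / Repeats: no replicates (n 1) / Measure: % activation from peak over basal fluorescence ratio, DMSO-to-PEA scaled / Timing: 17-24 h plating, Fluo-8 75 min 37 °C, 30 min RT / Technique: kinetic Fluo-8 calcium fluorescence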
TAAR1 nonsel count – nonselective antagonism, TAAR1 counter-screen; inhibition, % at 3 µM; AID 651780; counterscreen cell line, calcium fluorescence, antagonist mode; actives 77% (n = 2,400); shares compounds with TAAR1 antagonist; in the data active = inhibition above about 22%;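 also: CHO-Ga16 host cells stimulated with ATP at an EC80 level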
TAAR1 ant conf – confirmation of human TAAR1 antagonists. shares compounds with TAAR1 antagonist. AID 651785. actives 40% (n = 2,400). inhibition, % at 3 µM. TAAR1-expressing cells, fluorescence antagonist read-out; in the data active = inhibition above about 49%;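 also: CHO-Ga16 host cells challenged with agonist PEA near its EC80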
Ga16 nonsel ag – nonselective Ga16 agonist in TAAR1 antagonist counter-screen | Ga16-expressing cells, calcium fluorescence, agonist counterscreen | activation, % at 3 µM | shares compounds with TAAR1 antagonist | actives 18% (n = 2,400); in the data active = activation above about 12%
TAAR1 ag count – activates human TAAR1 in antagonist counter-screen. shares compounds with TAAR1 antagonist. hTAAR1 cell line, fluorescence activation, agonist mode. activation, % at 3 µM. actives 2% (n = 2,400); in the data active = activation above about 37%;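 also: CHO cells stably expressing TAAR1 with calcium dye readout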
Large screens that a line does not name were inactive (follow-up assays come after a bar, where shown).

CC1(c2nnnn2Cc2ccccc2)CCC(=O)N1Cc1cccs1 (centres undefined)	none (no result: GPR7 antag, OX1R antag-1, CHO parental Ca, OX1R antag-2)
Cc1ccc(S(=O)(=O)N(C)C)cc1NC(=O)C1CCCCC1	none
Nc1ccc(OCc2ccco2)cc1	none
CCN=C(NCC)SC1CC(=O)N(c2cccc(OCC)c2)C1=O (centres undefined)	TAAR1 antagonist 71 | TAAR1 nonsel count 26 | TAAR1 ant conf 50 | Ga16 nonsel ag inactive | TAAR1 ag count inactive
Cc1ccc(CNC(=O)[C@@H](Cc2ccccc2)NC(=O)[C@H]2O[C@@H](n3ccc(N)nc3=O)[C@H](O)[C@@H]2O)o1	none (no result: GPR7 antag, OX1R antag-1, CHO parental Ca, OX1R antag-2)
CCOC(=O)N/N=C\C=C\c1ccc2c(c1)OCO2	none
COC(=O)C1CCCCN1C(=O)c1ccc2oc(Cc3ccccc3)nc2c1 (centres undefined)	none (no result: OX1R antag-1, CHO parental Ca, OX1R antag-2)
COc1ccccc1/C=C/C(=O)NC(=S)N(C)C1CCCCC1	TAAR1 antagonist 68 | TAAR1 nonsel count 33 | TAAR1 ant conf inactive | Ga16 nonsel ag inactive | TAAR1 ag count inactive
C=CC[C@@H](CC(=O)N[C@@H](CO)Cc1ccccc1)C(=O)NC[C@H](OC(=O)[C@@H](CC=C)Cc1ccc(F)cc1)c1ccccc1	TAAR1 antagonist 63.5 (no result: GPR7 antag) | TAAR1 nonsel count 32.3 | TAAR1 ant conf 53.9 | Ga16 nonsel ag inactive | TAAR1 ag count inactive
Cc1[nH]n(-c2ccccc2)c(=O)c1/C=N/N1C(=O)c2ccc3c4c(ccc(c24)C1=O)CC3	none
COC(=O)[C@]12C[C@H](CC(=O)NCCC(C)C)C(=O)N(Cc3ccccc3)C1=C[C@H](C(C)C)O[C@@H]2C1CC1	none (no result: GPR7 antag, OX1R antag-1, CHO parental Ca, OX1R antag-2)
O=C(CCN1C(=O)/C(=C\c2ccccc2Cl)SC1=S)Nc1cccnc1	TAAR1 antagonist 50 | TAAR1 nonsel count 48 | TAAR1 ant conf 69 | Ga16 nonsel ag 18 | TAAR1 ag count inactive
Cc1cc(OCC(=O)OCC(=O)Nc2cc(S(=O)(=O)N3CCOCC3)ccc2Cl)ccc1Cl	TAAR1 antagonist 64 (no result: GPR7 antag) | TAAR1 nonsel count 36 | TAAR1 ant conf inactive | Ga16 nonsel ag 14 | TAAR1 ag count inactive
Cc1ccc(/C=C(/NC(=O)c2ccccc2)C(=O)NCCc2c[nH]c3ccccc23)o1	TAAR1 antagonist 58.0 | TAAR1 nonsel count 25.2 | TAAR1 ant conf inactive | Ga16 nonsel ag inactive | TAAR1 ag count inactive
COc1cc(C=O)ccc1OCC(=O)Nc1cccc(S(=O)(=O)N(C)c2ccccc2)c1	TAAR1 antagonist 63 (no result: GPR7 antag) | TAAR1 nonsel count 35 | TAAR1 ant conf 54 | Ga16 nonsel ag inactive | TAAR1 ag count inactive
CCn1cnc2sc(C(=O)N(Cc3ccc(N(C)C)cc3)Cc3ccco3)c(C)c2c1=O	TAAR1 antagonist 54 | TAAR1 nonsel count 23 | TAAR1 ant conf inactive | Ga16 nonsel ag inactive | TAAR1 ag count inactive
COc1ccccc1OCc1nnc(SCC(=O)NCc2ccco2)n1Cc1ccco1	none
CCc1cccc2c(C(=O)COC(=O)c3ccc([N+](=O)[O-])s3)c[nH]c12	none
CCOC(=O)/C=C1\NC(=O)C(C)S1 (centres undefined)	none
CCOC(=O)Cc1csc(NC(=O)c2cc(-c3ccncc3)nc3ccccc23)n1	TAAR1 antagonist 63.6 (no result: GPR7 antag) | TAAR1 nonsel count 33.3 | TAAR1 ant conf 50.1 | Ga16 nonsel ag inactive | TAAR1 ag count inactive
C=C(C)COc1ccc(-c2n[nH]c(C)c2-c2ccc(OC)cc2)c(O)c1	TAAR1 antagonist 62 | TAAR1 nonsel count inactive | TAAR1 ant conf inactive | Ga16 nonsel ag inactive | TAAR1 ag count inactive
Cc1ccccc1CN1CCN(C(=O)c2cc(-c3ccncc3)nc3ccccc23)CC1	TAAR1 antagonist 71 | TAAR1 nonsel count 35 | TAAR1 ant conf inactive | Ga16 nonsel ag inactive | TAAR1 ag count inactive
OC(c1cccc(Cl)c1)c1nc(-c2cc3ccccc3o2)cs1 (centres undefined)	TAAR1 antagonist 61.0 (no result: GPR7 antag, OX1R antag-1, CHO parental Ca, OX1R antag-2) | TAAR1 nonsel count 36.4 | TAAR1 ant conf 49.4 | Ga16 nonsel ag inactive | TAAR1 ag count inactive
Cc1ccc(S(=O)(=O)N(C)C)cc1NC(=O)c1cc(-c2ccncc2)nc2ccccc12	TAAR1 antagonist 53.8 (no result: GPR7 antag) | TAAR1 nonsel count inactive | TAAR1 ant conf inactive | Ga16 nonsel ag inactive | TAAR1 ag count inactive
CCN(CC)S(=O)(=O)c1ccc(C(C)NCC(=O)Nc2ccccc2C(=O)NC2CC2)cc1 (centres undefined)	TAAR1 antagonist 59 (no result: GPR7 antag, OX1R antag-1, CHO parental Ca, OX1R antag-2) | TAAR1 nonsel count 33 | TAAR1 ant conf 52 | Ga16 nonsel ag inactive | TAAR1 ag count inactive
COc1ccccc1C(=O)NCC(=O)OCC(=O)Nc1cccc(S(=O)(=O)N(C)C)c1	none
COC(=O)[C@]12C[C@H](CC(=O)NCCCN3CCCC3=O)C(=O)N(Cc3ccccc3)C1=C[C@H](C(C)C)O[C@@H]2C1CC1	none (no result: GPR7 antag, OX1R antag-1, CHO parental Ca, OX1R antag-2)
CCOc1ccc(-c2c(C(=O)N/N=C(\C)c3ccccc3OC)nnn2-c2nonc2N)cc1	none
Cc1ccc2nc3c(cc(C(=O)NCC4CCCO4)n3C)c(=O)n2c1 (centres undefined)	none (no result: TAAR1 antagonist, OX1R antag-1, CHO parental Ca, OX1R antag-2, TAAR1 agonist)
Cc1ccc2ccccc2c1C(O)c1ncc(-c2ccccc2F)[nH]1 (centres undefined)	none (no result: GPR7 antag, OX1R antag-1, CHO parental Ca, OX1R antag-2)
CC#C[C@@H](CC)c1ccc2ccn(C)c2c1	none (no result: GPR7 antag)
Cn1c(Oc2ccccc2NCc2cc(Br)ccc2O)cc(=O)n(C)c1=O	none
C[C@H](NC(=O)c1nc[nH]c1C(=O)NCCCCCNC(=O)OC(C)(C)C)C(=O)OC(C)(C)C	TAAR1 antagonist 61 | TAAR1 nonsel count 31 | TAAR1 ant conf inactive | Ga16 nonsel ag inactive | TAAR1 ag count inactive
CCc1nc2ccc(C(=O)N3CCN(C(C)=O)CC3)cn2c1N(C=O)Cc1ccc(OC)cc1	none (no result: GPR7 antag, OX1R antag-1, CHO parental Ca, OX1R antag-2)
CCN=C1SC(CC(=O)Nc2ccc(C(F)(F)F)cc2)C(=O)N1CC (centres undefined)	TAAR1 antagonist 77 | TAAR1 nonsel count 38 | TAAR1 ant conf 65 | Ga16 nonsel ag 13 | TAAR1 ag count inactive
CC1(c2nnc(-c3ccccc3)o2)CC(c2c(Cl)cccc2Cl)=NO1 (centres undefined)	TAAR1 antagonist 70 (no result: GPR7 antag) | TAAR1 nonsel count 23 | TAAR1 ant conf 53 | Ga16 nonsel ag inactive | TAAR1 ag count inactive
